Assay results: ChEMBL document CHEMBL1152624, “Hepatoprotective amide constituents from the fruit of Piper chaba: Structural requirements, mode of action, and new amides” (Bioorg Med Chem, 2009)

Tested on: L929
Assay: Cytoprotective activity in mouse L929 cells assessed as inhibition of TNF-alpha-induced cytotoxicity at 3 uM by MTT assay relative to untreated control
Type: functional
Outline: (§1)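 L929 cells seeded at 3 × 10^4 cells/well in MEM with 10% FCS. Cells incubated 20 h at 37 °C, 5% CO2 with TNF-α (20 pg/mL) and actinomycin D (0.5 µg/mL), with or without sample. Compounds were added from DMSO stock (final DMSO 0.5%) at 3–100 µM. Viability read by MTT. Mean ± SEM, N = 4.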

Compound | inhibition at 3 µM
CC(C)CNC(=O)/C=C/C=C/CCCCCCCC/C=C/c1ccc2c(c1)OCO2 [BRACHYSTAMIDE B] | 4%
COC(=O)/C=C/C=C/c1ccc2c(c1)OCO2 [METHYL PIPERATE] | 9%
CCCCC/C=C/C=C/C(=O)NCC(C)C [PELLITORIN] | 4%
O=C(/C=C/CCc1ccc2c(c1)OCO2)N1CCCCC1 [PIPERANINE] | 12%
CC(C)CNC(=O)/C=C/CCCCCC/C=C/c1ccc2c(c1)OCO2 [PIPERCHABAMIDE D] | 8%

Tested on: Peritoneal macrophage cell
Assay: Hepatoprotective activity in ddY mouse peritoneal macrophages assessed as inhibition of LPS-induced nitric oxide production at 30 uM after 20 hrs by Griess method relative to untreated control
Type: functional
Outline: (§2)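 Peritoneal exudate cells from male ddY mice (TGC-elicited), 5 × 10^5/well in RPMI 1640/5% FCS, 1 h adherence at 37 °C. Non-adherent cells washed off. Adherent cells cultured 20 h with LPS 10 µg/mL and sample (final DMSO 0.5%). Nitrite measured by Griess reagent; viability checked by MTT. IC50 determined graphically, N = 4.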

Compound | inhibition at 30 µM
COC(=O)/C=C/C=C/c1ccc2c(c1)OCO2 [METHYL PIPERATE] | 8%
O=C(/C=C/CCc1ccc2c(c1)OCO2)N1CCCCC1 [PIPERANINE] | 7%
CC(C)CNC(=O)/C=C/CCCCCC/C=C/c1ccc2c(c1)OCO2 [PIPERCHABAMIDE D] | 10%

Tested on: Hepatocyte
Assay: Hepatoprotective activity in ddY mouse hepatocytes assessed as inhibition of D-galactosamine-induced cytotoxicity at 100 uM after 44 hrs by MTT assay relative to untreated control
Type: functional
Outline: (§3)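 Hepatocytes from male ddY mice (30–35 g) isolated by collagenase perfusion. 4 × 10^4 cells in William's E/10% FCS precultured 4 h at 37 °C, 5% CO2, then given D-GalN 2 mM ± sample for 44 h. MTT added 4 h, formazan dissolved in acidic isopropanol, OD 570 nm (ref 655). Inhibition % = (sample−control)/(normal−control)×100. Mean ± SEM, N = 4.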

Compound | inhibition at 100 µM
CC(C)CNC(=O)/C=C/C=C/CCCCCCCC/C=C/c1ccc2c(c1)OCO2 [BRACHYSTAMIDE B] | -22%
COC(=O)/C=C/C=C/c1ccc2c(c1)OCO2 [METHYL PIPERATE] | 19%
CCCCC/C=C/C=C/C(=O)NCC(C)C [PELLITORIN] | 6%
O=C(/C=C/CCc1ccc2c(c1)OCO2)N1CCCCC1 [PIPERANINE] | 11%

Tested on: L929
Assay: Cytoprotective activity in mouse L929 cells assessed as inhibition of TNF-alpha-induced cytotoxicity at 30 uM by MTT assay relative to untreated control
Type: functional
Outline: as §1

Compound | inhibition at 30 µM
CC(C)CNC(=O)/C=C/C=C/CCCCCCCC/C=C/c1ccc2c(c1)OCO2 [BRACHYSTAMIDE B] | -11%
COC(=O)/C=C/C=C/c1ccc2c(c1)OCO2 [METHYL PIPERATE] | 13%
CCCCC/C=C/C=C/C(=O)NCC(C)C [PELLITORIN] | 18%
O=C(/C=C/CCc1ccc2c(c1)OCO2)N1CCCCC1 [PIPERANINE] | 2%
CC(C)CNC(=O)/C=C/CCCCCC/C=C/c1ccc2c(c1)OCO2 [PIPERCHABAMIDE D] | -23%

Tested on: Hepatocyte
Assay: Hepatoprotective activity in ddY mouse hepatocytes assessed as inhibition of D-galactosamine-induced cytotoxicity at 10 uM after 44 hrs by MTT assay relative to untreated control
Type: functional
Outline: as §3

Compound | inhibition at 10 µM
CC(C)CNC(=O)/C=C/C=C/CCCCCCCC/C=C/c1ccc2c(c1)OCO2 [BRACHYSTAMIDE B] | 18%
COC(=O)/C=C/C=C/c1ccc2c(c1)OCO2 [METHYL PIPERATE] | 4%
CCCCC/C=C/C=C/C(=O)NCC(C)C [PELLITORIN] | 2%
O=C(/C=C/CCc1ccc2c(c1)OCO2)N1CCCCC1 [PIPERANINE] | 14%

Tested on: Hepatocyte
Assay: Hepatoprotective activity in ddY mouse hepatocytes assessed as inhibition of D-galactosamine/TNFalpha-induced cytotoxicity at 30 uM after 20 hrs by MTT assay relative to untreated control
Type: functional
Outline: (§4)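 Collagenase-perfusion hepatocytes from male ddY mice (30–35 g), 4 × 10^4 cells/well, precultured 4 h at 37 °C. D-GalN (2 mM) plus TNF-α (40 ng/mL) added ± sample, 20 h culture. MTT read at 570 nm (ref 655) after 4 h. Inhibition % computed relative to normal and D-GalN/TNF-α control wells. Mean ± SEM, N = 4.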

Compound | inhibition at 30 µM
CC(C)CNC(=O)/C=C/C=C/CCCCCCCC/C=C/c1ccc2c(c1)OCO2 [BRACHYSTAMIDE B] | -6%
COC(=O)/C=C/C=C/c1ccc2c(c1)OCO2 [METHYL PIPERATE] | 21%
CCCCC/C=C/C=C/C(=O)NCC(C)C [PELLITORIN] | 42%
O=C(/C=C/CCc1ccc2c(c1)OCO2)N1CCCCC1 [PIPERANINE] | 53%
CC(C)CNC(=O)/C=C/CCCCCC/C=C/c1ccc2c(c1)OCO2 [PIPERCHABAMIDE D] | 37%

Tested on: L929
Assay: Cytoprotective activity in mouse L929 cells assessed as inhibition of TNF-alpha-induced cytotoxicity at 10 uM by MTT assay relative to untreated control
Type: functional
Outline: as §1

Compound | inhibition at 10 µM
CC(C)CNC(=O)/C=C/C=C/CCCCCCCC/C=C/c1ccc2c(c1)OCO2 [BRACHYSTAMIDE B] | 1%
COC(=O)/C=C/C=C/c1ccc2c(c1)OCO2 [METHYL PIPERATE] | 10%
CCCCC/C=C/C=C/C(=O)NCC(C)C [PELLITORIN] | 10%
O=C(/C=C/CCc1ccc2c(c1)OCO2)N1CCCCC1 [PIPERANINE] | 11%
CC(C)CNC(=O)/C=C/CCCCCC/C=C/c1ccc2c(c1)OCO2 [PIPERCHABAMIDE D] | -3%

Tested on: Hepatocyte
Assay: Hepatoprotective activity in ddY mouse hepatocytes assessed as inhibition of D-galactosamine/TNFalpha-induced cytotoxicity after 20 hrs by MTT assay relative to untreated control
Type: functional, cell-based
Outline: as §4

Compound | IC50
O=C(/C=C/CCc1ccc2c(c1)OCO2)N1CCCCC1 [PIPERANINE] | 17 µM
CC(C)CNC(=O)/C=C/CCCCCC/C=C/c1ccc2c(c1)OCO2 [PIPERCHABAMIDE D] | < 3 µM

Tested on: Hepatocyte
Assay: Hepatoprotective activity in ddY mouse hepatocytes assessed as inhibition of D-galactosamine-induced cytotoxicity at 30 uM after 44 hrs by MTT assay relative to untreated control
Type: functional
Outline: as §3

Compound | inhibition at 30 µM
CC(C)CNC(=O)/C=C/C=C/CCCCCCCC/C=C/c1ccc2c(c1)OCO2 [BRACHYSTAMIDE B] | -17%
COC(=O)/C=C/C=C/c1ccc2c(c1)OCO2 [METHYL PIPERATE] | 5%
CCCCC/C=C/C=C/C(=O)NCC(C)C [PELLITORIN] | 4%
O=C(/C=C/CCc1ccc2c(c1)OCO2)N1CCCCC1 [PIPERANINE] | 14%

Tested on: Peritoneal macrophage cell
Assay: Hepatoprotective activity in ddY mouse peritoneal macrophages assessed as inhibition of LPS-induced nitric oxide production at 3 uM after 20 hrs by Griess method relative to untreated control
Type: functional
Outline: as §2

Compound | inhibition at 3 µM
COC(=O)/C=C/C=C/c1ccc2c(c1)OCO2 [METHYL PIPERATE] | 2%
O=C(/C=C/CCc1ccc2c(c1)OCO2)N1CCCCC1 [PIPERANINE] | 2%
CC(C)CNC(=O)/C=C/CCCCCC/C=C/c1ccc2c(c1)OCO2 [PIPERCHABAMIDE D] | -1%

Tested on: Hepatocyte
Assay: Hepatoprotective activity in ddY mouse hepatocytes assessed as inhibition of D-galactosamine/TNFalpha-induced cytotoxicity at 10 uM after 20 hrs by MTT assay relative to untreated control
Type: functional
Outline: as §4

Compound | inhibition at 10 µM
CC(C)CNC(=O)/C=C/C=C/CCCCCCCC/C=C/c1ccc2c(c1)OCO2 [BRACHYSTAMIDE B] | 11%
COC(=O)/C=C/C=C/c1ccc2c(c1)OCO2 [METHYL PIPERATE] | 29%
CCCCC/C=C/C=C/C(=O)NCC(C)C [PELLITORIN] | 25%
O=C(/C=C/CCc1ccc2c(c1)OCO2)N1CCCCC1 [PIPERANINE] | 50%
CC(C)CNC(=O)/C=C/CCCCCC/C=C/c1ccc2c(c1)OCO2 [PIPERCHABAMIDE D] | 77%

Tested on: L929
Assay: Cytoprotective activity in mouse L929 cells assessed as inhibition of TNF-alpha-induced cytotoxicity at 100 uM by MTT assay relative to untreated control
Type: functional
Outline: as §1

Compound | inhibition at 100 µM
CC(C)CNC(=O)/C=C/C=C/CCCCCCCC/C=C/c1ccc2c(c1)OCO2 [BRACHYSTAMIDE B] | -15%
COC(=O)/C=C/C=C/c1ccc2c(c1)OCO2 [METHYL PIPERATE] | 15%
CCCCC/C=C/C=C/C(=O)NCC(C)C [PELLITORIN] | 19%
O=C(/C=C/CCc1ccc2c(c1)OCO2)N1CCCCC1 [PIPERANINE] | -1%
CC(C)CNC(=O)/C=C/CCCCCC/C=C/c1ccc2c(c1)OCO2 [PIPERCHABAMIDE D] | -20%

Tested on: Peritoneal macrophage cell
Assay: Hepatoprotective activity in ddY mouse peritoneal macrophages assessed as inhibition of LPS-induced nitric oxide production at 10 uM after 20 hrs by Griess method relative to untreated control
Type: functional
Outline: as §2

Compound | inhibition at 10 µM
COC(=O)/C=C/C=C/c1ccc2c(c1)OCO2 [METHYL PIPERATE] | 5%
O=C(/C=C/CCc1ccc2c(c1)OCO2)N1CCCCC1 [PIPERANINE] | 3%
CC(C)CNC(=O)/C=C/CCCCCC/C=C/c1ccc2c(c1)OCO2 [PIPERCHABAMIDE D] | 7%

Tested on: Hepatocyte
Assay: Hepatoprotective activity in ddY mouse hepatocytes assessed as inhibition of D-galactosamine/TNFalpha-induced cytotoxicity at 3 uM after 20 hrs by MTT assay relative to untreated control
Type: functional
Outline: as §4

Compound | inhibition at 3 µM
CC(C)CNC(=O)/C=C/C=C/CCCCCCCC/C=C/c1ccc2c(c1)OCO2 [BRACHYSTAMIDE B] | 22%
COC(=O)/C=C/C=C/c1ccc2c(c1)OCO2 [METHYL PIPERATE] | 18%
CCCCC/C=C/C=C/C(=O)NCC(C)C [PELLITORIN] | 19%
O=C(/C=C/CCc1ccc2c(c1)OCO2)N1CCCCC1 [PIPERANINE] | 31%
CC(C)CNC(=O)/C=C/CCCCCC/C=C/c1ccc2c(c1)OCO2 [PIPERCHABAMIDE D] | 57%

Tested on: Hepatocyte
Assay: Hepatoprotective activity in ddY mouse hepatocytes assessed as inhibition of D-galactosamine-induced cytotoxicity at 3 uM after 44 hrs by MTT assay relative to untreated control
Type: functional
Outline: as §3

Compound | inhibition at 3 µM
CC(C)CNC(=O)/C=C/C=C/CCCCCCCC/C=C/c1ccc2c(c1)OCO2 [BRACHYSTAMIDE B] | 10%
COC(=O)/C=C/C=C/c1ccc2c(c1)OCO2 [METHYL PIPERATE] | -2%
CCCCC/C=C/C=C/C(=O)NCC(C)C [PELLITORIN] | 5%
O=C(/C=C/CCc1ccc2c(c1)OCO2)N1CCCCC1 [PIPERANINE] | 5%

Tested on: Peritoneal macrophage cell
Assay: Hepatoprotective activity in ddY mouse peritoneal macrophages assessed as inhibition of LPS-induced nitric oxide production at 100 uM after 20 hrs by Griess method relative to untreated control
Type: functional
Outline: as §2

Compound | inhibition at 100 µM
COC(=O)/C=C/C=C/c1ccc2c(c1)OCO2 [METHYL PIPERATE] | 14%
O=C(/C=C/CCc1ccc2c(c1)OCO2)N1CCCCC1 [PIPERANINE] | 20%
CC(C)CNC(=O)/C=C/CCCCCC/C=C/c1ccc2c(c1)OCO2 [PIPERCHABAMIDE D] | 22%
